Consider 13 compounds from ChEMBL document CHEMBL1142275, “Searching for new NO-donor aspirin-like molecules: a new class of nitrooxy-acyl derivatives of salicylic acid” (J Med Chem, 2008).

Activity calls are given as the source filed them. The calls are words filed in the database; no cut-off is given here.

Data set [1] can be described thus: Lipophilicity, log P of the compound. In kind it is physicochemical. The note with it: octanol/water.
The nature of data set [2]: Dissociation constant, pKa of the compound. In kind it is physicochemical.
Data set [3] has as its system Plasma. In words: Inhibition of collagen-induced platelet aggregation in human plasma in presence of 1H-[1,2,4]oxadiazolo[4,3-a]quinoxalin-1-one. In kind it is functional, cell-free. In short, it runs like this: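 Human PRP prepared by centrifuging citrated blood at 200 g for 20 min. Compounds (vehicle 0.5% DMSO) preincubated 10 min before collagen at 0.8-1.5 μg/mL (submaximal). Light-transmission aggregometry, stirring 1000 rpm, 37 °C, 10 min. sGC inhibitor ODQ at 50 μM. Inhibition relative to control; IC50 by non-linear regression, otherwise % inhibition at 300 μM; ≥5 experiments.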

A further data set concerns Aorta. In words: Vasodilation activity in Wistar rat aorta assessed as relaxation of phenylephrine-induced smooth muscle contraction.
Data set [4] can be described thus: Chemical stability in aqueous buffer at pH 7.4 after 3 hrs. In kind it is physicochemical. Particulars: read-out: Stability. In short, it runs like this: (§1)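 10 mM acetonitrile stock added to 0.1 M HCl (pH 1) or 50 mM phosphate buffer pH 7.4 preheated to 37 °C; final compound 250 μM. Held at 37 ± 0.5 °C, aliquots taken at intervals and analysed by RP-HPLC. Value is % compound remaining unchanged at 3 h.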

A short description of data set [5]: Chemical stability in aqueous buffer at pH 1 after 3 hrs. In kind it is physicochemical. Particulars: read-out: Stability. In short, it runs like this:
as §1

Data set [6] is described as follows: Stability in human serum assessed as half life. In kind it is ADME, cell-free. In short, it runs like this:
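Compound from 10 mM acetonitrile stock added to human serum at 37 °C (final 250 μM), incubated at 37 ± 0.5 °C. Aliquots deproteinised with acetonitrile containing 0.1% TFA, sonicated, vortexed, centrifuged 10 min at 2150 g, filtered, then RP-HPLC for parent compound and salicylic acid. First-order hydrolysis; t1/2 in h ± SD.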

Data set [7] concerns Plasma. In words: Inhibition of collagen-induced platelet aggregation in human plasma in presence of 1H-[1,2,4]oxadiazolo[4,3-a]quinoxalin-1-one.
For data set [8], the system named is Plasma. The experiment in a line: Inhibition of collagen-induced platelet aggregation in human plasma at 300 uM relative to control.
The subject of data set [9] is Rattus norvegicus. The experiment in a line: Toxicity in Wistar rat assessed as lesion index at 120 mg/kg, intragastrically after 3 hrs. In kind it is organism-based. On the set-up: dose 120 mg/kg, route intragastric. Particulars: in vivo, po. In short, it runs like this:
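Male Wistar rats, 180-200 g, fasted 24 h with water available. […] Killed after 3 h; stomachs opened along the lesser curvature and glandular mucosa examined under stereomicroscope. Each haemorrhagic lesion rated by greatest length (<1 mm = 1; 1-2 mm = 2; >2 mm = length), then summed as lesion index; mean ± SEM.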

Data set [10] deals with Rattus norvegicus. In words: Antiinflammatory activity against carrageenan-induced paw edema in Wistar rat at 120 mg/kg, intragastrically after 3 hrs. In kind it is functional. The note with it: route intragastric. In short, it runs like this: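 Conscious rats, edema raised by intraplantar 0.1 ml of 1% carrageenan (in 1% CMC) into right hindpaw. […] Paw volume by water plethysmometer before and 3 h after carrageenan. Inhibition expressed relative to vehicle edema taken as 100. Groups of 6-8 animals; mean ± SEM.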
In general terms: The carrageenan paw model is a standard test of acute inflammation.

In general, logP refers to a log measure of how a compound divides between an organic and an aqueous phase. A lower logP goes with lower lipophilicity. The term pKa denotes the negative logarithm of the acid dissociation constant. The low end stands for a stronger acid or weaker base, the high end for a weaker acid or stronger base. Usually EC50 stands for the concentration giving half of the maximal effect. The term half-life denotes the time in which the quantity being followed falls by half. In the case of `O=C(CCCCCCO[N+](=O)[O-])Oc1ccccc1C(=O)O`, the logP in [1] is 1.6. Besides, in data set [2], the pKa is 3.69. The outcome with Plasma [3] was inactive. Besides, the half-maximal effective concentration (EC50) in the data set on Aorta stood at 8.1 µM. Further, the remaining at 3 h is over 95% in data set [4] and over 97% in data set [5]. For the same compound, the half-life in data set [6] is 1.19 h.

In turn, `CC(C)(CCC(CO[N+](=O)[O-])O[N+](=O)[O-])C(=O)Oc1ccccc1C(=O)O` (stereo not given) yielded a logP in data set [1] of 1.6. In data set [2], the pKa is 3.69. For the same compound, the result with Plasma [3] was inactive. Besides, in the data set with Aorta, the EC50 was 5.3 µM. For the same compound, the remaining at 3 h is over 95% in data set [4] and over 97% in data set [5]. In addition, in data set [6], the half-life is 15.2 h.

Broadly, the IC50 is the concentration that gives 50% inhibition. The compound `O=C(CCCO[N+](=O)[O-])Oc1ccccc1C(=O)O` displayed a logP in data set [1] of 1.6. This compound also registered a pKa in [2] of 3.69. Moreover, in the data set on Aorta, the concentration giving a half-maximal response (EC50) came out at 23 µM. Besides, the remaining at 3 h in data set [4] is over 95%; in [5], over 97%. Moreover, in the data set on Plasma [7], the 50% inhibitory concentration (IC50) was determined as 24 µM. Besides, the half-life in data set [6] was 0.47 h.

As usually defined, the inhibition is how much of the control response was suppressed. High values mean strong suppression, low ones little suppression. `CC(C)(CO[N+](=O)[O-])C(=O)Oc1ccccc1C(=O)O` displayed a logP in data set [1] of 1.6. Moreover, the pKa in data set [2] was determined as 3.69. The EC50 in the data set with Aorta was found to be 6.2 µM. Besides, the remaining at 3 h was over 95% in [4] and over 97% in data set [5]. The same compound returned an inhibition at 300 µM in the data set on Plasma [8] of 26%. Further, the half-life in [6] was 9.03 h.

Regarding `O=C(CCCCCO[N+](=O)[O-])Oc1ccccc1C(=O)O`, in [1], the lipophilicity (logP) was determined as 1.6. Besides, the pKa in [2] came out at 3.69. The concentration for a half-maximal effect (EC50) in the data set on Aorta worked out at 14 µM. In addition, the remaining at 3 h in [4] is over 95%; in data set [5] it was over 97%. For the same compound, the inhibition at 300 µM with Plasma [8] came to 27%. Also, in data set [6], the half-life is 2.03 h.

For the compound `O=C(CC(CO[N+](=O)[O-])O[N+](=O)[O-])Oc1ccccc1C(=O)O` (stereo not given), in data set [1], the logP stood at 1.6. The pKa in data set [2] stood at 3.69. The EC50 in the data set with Aorta came out at 9.2 µM. Further, the figures for the remaining at 3 h in data set [4] and in data set [5] were 20% and over 85%, respectively. Also, in the data set with Plasma [7], the half-maximal inhibitory concentration (IC50) came to 119 µM. Also, the half-life in data set [6] is 0.28 h.

Regarding `CC(=O)Oc1ccccc1C(=O)O` [ASPIRIN], the Activity came out at 53.5% in the data set on Rattus norvegicus [9] and 47% with Rattus norvegicus [10]. In data set [1], this compound displayed a log partition coefficient (logP) of 1.14. For the same compound, the remaining at 3 h in data set [4] and in data set [5] was over 90% in each case. In addition, the half-life in data set [6] was 1.06 h.

The compound `O=C(CCO[N+](=O)[O-])Oc1ccccc1C(=O)O` showed a log partition coefficient (logP) in data set [1] of 1.6. In data set [2], this compound returned a pKa of 3.69. Moreover, in the data set on Aorta, the EC50 was found to be 37 µM. The results for the remaining at 3 h in data set [4] and in [5] were 55% and over 90%, respectively. Besides, the IC50 in the data set with Plasma [7] stood at 186 µM. Also, in data set [6], the half-life is 0.26 h.

`O=C(CCCCO[N+](=O)[O-])Oc1ccccc1C(=O)O` yielded a log partition coefficient (logP) in data set [1] of 1.6. Further, the pKa in data set [2] amounted to 3.69. Besides, in the data set on Aorta, the EC50 was 21 µM. Further, the remaining at 3 h in [4] is over 95%; in data set [5], over 97%. The concentration for half-maximal inhibition (IC50) in the data set on Plasma [7] is 91 µM. Also, the half-life in [6] is 0.76 h.

In the case of `O=C(CCCC(CO[N+](=O)[O-])O[N+](=O)[O-])Oc1ccccc1C(=O)O` (stereo not given), the logP in [1] amounted to 1.6. This compound also showed a pKa in [2] of 3.69. For the same compound, in the data set with Aorta, the EC50 is 5.8 µM. The values for the remaining at 3 h in data set [4] and in [5] were over 95% and over 85%, respectively. Besides, 300 µM produced 6.7% inhibition in the data set with Plasma [8]. Besides, the half-life in data set [6] is 4.87 h.

Compound `O=C(CCCCC(CO[N+](=O)[O-])O[N+](=O)[O-])Oc1ccccc1C(=O)O` (stereo not given) gave a lipophilicity (logP) in data set [1] of 1.6. In data set [2], this compound yielded a pKa of 3.69. For the same compound, the outcome in the data set on Plasma [3] was inactive. The EC50 with Aorta was 3.1 µM. The results for the remaining at 3 h in data set [4] and in data set [5] were over 95% and over 85%, respectively. The half-life in data set [6] was 6.25 h.

As to `O=C(O)c1ccccc1O` [SALICYLIC ACID], the remaining at 3 h in [4] was over 90%; in data set [5] it was 85%.

In data set [1], `O=C(CCC(CO[N+](=O)[O-])O[N+](=O)[O-])Oc1ccccc1C(=O)O` (stereo not given) gave a logP of 1.6. Further, the pKa in data set [2] was 3.69. Also, the EC50 with Aorta stood at 8.2 µM. For the same compound, the remaining at 3 h is over 95% in data set [4] and over 85% in data set [5]. The compound also showed an inhibition at 300 µM in the data set on Plasma [8] of 15%. Besides, in data set [6], the half-life is 4.09 h.
